Test [1] concerns Mus musculus. Kind of test: Phenyl-p-benzoquinone-induced abdominal constriction after subcutaneous administration in mouse (in vivo). The format is functional, Abdomen. The essentials:
(§1)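 Mice given test agent subcutaneously, with 10 animals per dose, then challenged with phenyl-p-benzoquinone. Abdominal constrictions counted over an 8-min observation period. Percentage inhibition calculated as 1 − (T/C) × 100, with T the treated-group mean and C the control-group mean count.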

The test system of test [2] is Mus musculus. The test can be described thus: In vivo antinociceptive activity using mouse tail flick test, subcutaneous administration. In kind it is functional. On the technique in general: Hot-plate and tail-flick tests time the reaction to a heat stimulus.
Test [3] deals with Mus musculus. The test can be described thus: In vivo antinociceptive activity in mouse tail flick test following p.o. administration. The format is functional.
Test [4] addresses Kappa-type opioid receptor (Cavia porcellus, UniProt P41144). Kind of test: Displacement of [3H]-BRL 52537 from opioid receptor kappa site in guinea pig.
In another test the target is Mu-type opioid receptor (Cavia porcellus, UniProt P97266). Kind of test: Affinity for opioid receptor mu sites.
In test [5] the test system is Mus musculus. Kind of test: Concentration required for 50% inhibition of abdominal constrictions by phenyl-p-benzoquinone-induced abdominal constriction given sc in mouse. The format is functional, Abdomen. The essentials:
as §1

The mark [6] stands for this setting: Mus musculus, Abdomen, sc, read-out: ED50.
[7] abbreviates: Mus musculus, Tail, sc, read-out: ED50.
Where [8] appears, read: Mus musculus, Tail, po, read-out: ED50.

Each structure is given as a SMILES string.

Chain of Kappa-type opioid receptor (P41144 whole entry): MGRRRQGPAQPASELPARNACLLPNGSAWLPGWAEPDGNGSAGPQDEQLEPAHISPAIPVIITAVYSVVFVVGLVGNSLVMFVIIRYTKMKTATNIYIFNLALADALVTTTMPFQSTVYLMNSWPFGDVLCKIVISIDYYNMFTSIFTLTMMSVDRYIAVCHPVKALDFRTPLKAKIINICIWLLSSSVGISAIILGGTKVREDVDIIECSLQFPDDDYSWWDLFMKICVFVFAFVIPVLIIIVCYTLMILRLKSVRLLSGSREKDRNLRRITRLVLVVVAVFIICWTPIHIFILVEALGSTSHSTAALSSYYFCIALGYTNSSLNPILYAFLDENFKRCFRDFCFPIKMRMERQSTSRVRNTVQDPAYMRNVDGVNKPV
Chain of Mu-type opioid receptor (P97266 whole entry): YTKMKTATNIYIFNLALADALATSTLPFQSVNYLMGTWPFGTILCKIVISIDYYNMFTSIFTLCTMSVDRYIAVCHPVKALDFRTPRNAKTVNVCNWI

For `O=C(Cc1ccc(Cl)c(Cl)c1)N1CCc2ccccc2C1CN1CCCCC1` (racemic), the ED50 was determined as 0.101 µmol/kg with Mus musculus [1] (setting [6]), 0.359 µmol/kg with Mus musculus [2] (setting [7]) and 5.16 µmol/kg with Mus musculus [3] (setting [8]).

As to `O=C(Cc1ccc(Cl)c(Cl)c1)N1CCc2[nH]c3ccccc3c2C1CN1CCCC1` (stereo not drawn), the Ki in test [4] is 100 nM; at Mu-type opioid receptor it was greater than 1000 nM. Further, in the test with Mus musculus [2] (setting [7]), the ED50 is greater than 20 µmol/kg.

Regarding `O=C(Cc1ccc(C(F)(F)F)cc1)N1CCc2ccccc2C1CN1CCCC1` (racemic), the results for the ED50 with Mus musculus [2] (setting [7]), with Mus musculus [3] (setting [8]) and in the test with Mus musculus [5] (setting [6]) were 0.074 µmol/kg, 0.467 µmol/kg and 0.027 µmol/kg, respectively.

As for `O=C(Cc1ccc(Cl)c(Cl)c1)N1CCc2ccccc2C1CN1CCC1` (stereo not drawn), the ED50 in the test with Mus musculus [2] (setting [7]) was 23.2 µmol/kg.

Consider `O=C(Cc1ccc(C(F)(F)F)cc1)N1CCc2sccc2C1CN1CCCCC1` (stereo not drawn), for which the results for the ED50 in the test with Mus musculus [1] (setting [6]), in the test on Mus musculus [2] (setting [7]) and in the test on Mus musculus [3] (setting [8]) were 0.024 µmol/kg, 0.125 µmol/kg and 4.65 µmol/kg, respectively. Moreover, the inhibition constant (Ki) is 0.6 nM in test [4] and 420 nM on Mu-type opioid receptor.

In the case of `O=C(Cc1ccc(Cl)c(Cl)c1)N1CCc2sccc2C1CN1CCCCC1` (stereo not drawn), the ED50 in the test with Mus musculus [1] (setting [6]) was 0.024 µmol/kg; in the test on Mus musculus [2] (setting [7]), 0.096 µmol/kg; with Mus musculus [3] (setting [8]), 2.75 µmol/kg. The Ki in test [4] was 0.47 nM; on Mu-type opioid receptor, 445 nM.

Regarding `O=C(Cc1ccc([N+](=O)[O-])cc1)N1CCc2ccccc2C1CN1CCCC1` (racemic), the results for the ED50 in the test with Mus musculus [2] (setting [7]) and in the test with Mus musculus [3] (setting [8]) were 0.038 µmol/kg and 0.409 µmol/kg, respectively.

As for `CNCC1c2ccccc2CCN1C(=O)Cc1ccc(Cl)c(Cl)c1` (racemic), the ED50 with Mus musculus [2] (setting [7]) was greater than 28 µmol/kg.

As to `O=C(Cc1ccc(C(F)(F)F)cc1)N1CCc2ccccc2[C@H]1CN1CCCC1` (stereo in doubt; 30), the Ki in test [4] turned out to be 0.24 nM; at Mu-type opioid receptor, 10.7 nM. Also, the values for the ED50 in the test on Mus musculus [2], with Mus musculus [3] (setting [8]) and with Mus musculus [5] (setting [6]) were 0.032 µM/kg, 0.25 µmol/kg and 0.015 µmol/kg, respectively.

On to `O=C(Cc1ccc(Cl)c(Cl)c1)N1CCc2sccc2C1CN1CCCC1` (stereo not drawn), for which the Ki in test [4] turned out to be 0.22 nM; at Mu-type opioid receptor, 47.2 nM. The results for the ED50 in the test on Mus musculus [2] (setting [7]) and in the test on Mus musculus [3] (setting [8]) were 0.018 µmol/kg and 0.945 µmol/kg, respectively.

Take `CCO.CN(C)CC1c2ccccc2CCN1C(=O)Cc1ccc(Cl)c(Cl)c1.O=C(O)C(O)C(O)C(=O)O` (single isomer, unassigned; (-)): the Ki in test [4] amounted to 0.51 nM; on Mu-type opioid receptor, 293 nM. Besides, the values for the ED50 in the test on Mus musculus [2], with Mus musculus [3] and in the test on Mus musculus [5] were 0.075 µM/kg, 2.199 µM/kg and 0.042 µM/kg, respectively.

With `O=C(Cc1ccc(C(F)(F)F)cc1)N1CCc2ccccc2C1CN1CCCCC1` (single isomer, unassigned; (-)), the Ki in test [4] worked out at 0.62 nM; on Mu-type opioid receptor it was 231 nM. Further, the ED50 with Mus musculus [2] (setting [7]) was determined as 0.168 µmol/kg; in the test on Mus musculus [3] (setting [8]), 3.84 µmol/kg; in the test with Mus musculus [5] (setting [6]), 0.06 µmol/kg.

`O=C(Cc1ccc(Cl)c(Cl)c1)N1CCc2ccccc2C1CN1CCCCCCC1` (racemic): the ED50 in the test with Mus musculus [2] (setting [7]) is greater than 22 µmol/kg.

With `CN(CC1CC1)CC1c2ccccc2CCN1C(=O)Cc1ccc(Cl)c(Cl)c1` (racemic), the ED50 in the test with Mus musculus [2] (setting [7]) was determined as 3.39 µmol/kg.

As for `CCN(CC)CC1c2ccccc2CCN1C(=O)Cc1ccc(Cl)c(Cl)c1` (racemic), the values for the ED50 in the test with Mus musculus [2] (setting [7]) and in the test on Mus musculus [3] (setting [8]) were 0.264 µmol/kg and 3.37 µmol/kg, respectively.

For `CN(C)CC1c2ccccc2CCN1C(=O)Cc1ccc(Cl)c(Cl)c1.Cl` (racemic), the ED50 in the test on Mus musculus [2] (setting [7]) came to 0.099 µmol/kg; in the test with Mus musculus [3] (setting [8]) it was 2.88 µmol/kg; in the test on Mus musculus [5], 0.127 µM/kg.

`O=C(Cc1ccc(Cl)c(Cl)c1)N1CCc2ccccc2C1CN1CCCC1.O=C(O)C(O)C(O)C(=O)O` (stereo not drawn): the ED50 worked out at 0.017 µM/kg in the test with Mus musculus [1], 0.02 µM/kg with Mus musculus [2] and 0.544 µM/kg with Mus musculus [3].

For the compound `O=C(Cc1ccc(Cl)c(Cl)c1)N1c2ccccc2CCC1CN1CCCC1` (stereo not drawn), the ED50 in the test on Mus musculus [2] (setting [7]) is greater than 20 µmol/kg.

In the case of `O=C(Cc1ccc(Cl)c(Cl)c1)N1CCc2c([nH]c3ccccc23)C1CN1CCCC1` (stereo not drawn), the Ki was greater than 100 nM in test [4] and greater than 1000 nM on Mu-type opioid receptor. Besides, the ED50 with Mus musculus [2] (setting [7]) is greater than 20 µmol/kg.

On to `O=C(Cc1ccc(Cl)c(Cl)c1)N1CCc2ccsc2C1CN1CCCC1` (stereo not drawn), for which the Ki in test [4] worked out at 0.46 nM; at Mu-type opioid receptor it was 47 nM. The ED50 in the test with Mus musculus [2] (setting [7]) was determined as 0.073 µmol/kg; in the test on Mus musculus [3] (setting [8]) it was 1.59 µmol/kg.

As for `CN1CC[C@]23c4c5ccc(O)c4O[C@H]2[C@@H](O)C=C[C@H]3[C@H]1C5` [MORPHINE], in the test on Mus musculus [3] (setting [8]), the ED50 stood at 32.6 µmol/kg.

`O=C(Cc1ccc(C(F)(F)F)cc1)N1CCCC[C@H]1CN1CCCC1`: the ED50 in the test with Mus musculus [1] (setting [6]) turned out to be 0.099 µmol/kg; in the test on Mus musculus [2] (setting [7]) it was 0.0373 µmol/kg; in the test with Mus musculus [3] (setting [8]) it was 3.29 µmol/kg. Further, the Ki in test [4] came to 0.64 nM; at Mu-type opioid receptor it was 2340 nM.

In the case of `O=C(Cc1ccc(Cl)c(Cl)c1)N1CCc2ccccc2C1CN1CCCC1` (stereo not drawn), the ED50 with Mus musculus [1] (setting [6]) turned out to be 0.025 µmol/kg; in the test with Mus musculus [2] (setting [7]) it was 0.036 µmol/kg; with Mus musculus [3] (setting [8]) it was 0.626 µmol/kg.

Consider `O=C(Cc1ccccc1[N+](=O)[O-])N1CCc2ccccc2C1CN1CCCC1` (racemic), for which, in the test on Mus musculus [2] (setting [7]), the ED50 was greater than 21 µmol/kg.

On to `O=C(Cc1ccc(Cl)c(Cl)c1)N1CCCC[C@H]1CN1CCCC1`, for which the ED50 amounted to 0.056 µmol/kg in the test with Mus musculus [1] (setting [6]), 0.135 µmol/kg in the test on Mus musculus [2] (setting [7]) and 2.49 µmol/kg with Mus musculus [3] (setting [8]). In test [4], this compound returned an inhibitory constant (Ki) of 0.31 nM.

Regarding `O=C(Cc1ccc(Cl)c(Cl)c1)N1Cc2ccccc2CC1CN1CCCC1` (stereo not drawn), in the test on Mus musculus [2] (setting [7]), the ED50 came out at 8.23 µmol/kg.

`CCCN(CCC)CC1c2ccccc2CCN1C(=O)Cc1ccc(Cl)c(Cl)c1` (racemic): the ED50 with Mus musculus [2] (setting [7]) is greater than 23 µmol/kg.

Take `C=CCN(C)CC1c2ccccc2CCN1C(=O)Cc1ccc(Cl)c(Cl)c1` (racemic): the ED50 in the test with Mus musculus [2] (setting [7]) amounted to 0.521 µmol/kg; in the test with Mus musculus [3] (setting [8]), 6.88 µmol/kg.

`O=C(Cc1cccc([N+](=O)[O-])c1)N1CCc2ccccc2C1CN1CCCC1` (racemic): the ED50 in the test with Mus musculus [2] (setting [7]) was found to be 0.105 µmol/kg; in the test with Mus musculus [3] (setting [8]), 5.26 µmol/kg.

In the case of `O=C(Cc1ccc(Cl)c(Cl)c1)N1CCc2ccccc2C1CN1CCCCCC1` (stereo not drawn), the ED50 worked out at 0.083 µmol/kg in the test with Mus musculus [1] (setting [6]) and 0.267 µmol/kg in the test on Mus musculus [2] (setting [7]).

Consider `O=C(Cc1ccc(Br)cc1)N1CCc2ccccc2C1CN1CCCC1` (racemic), for which, in the test on Mus musculus [2] (setting [7]), the ED50 was determined as 0.07 µmol/kg.

One may read the Ki as the equilibrium dissociation constant of an inhibitor or competing ligand from its target. Read a low Ki as tighter binding.

(Values after ChEMBL document CHEMBL1125862, “(1S)-1-(aminomethyl)-2-(arylacetyl)-1,2,3,4-tetrahydroisoquinoline and heterocycle-condensed tetrahydropyridine derivatives: members of a novel class of very potent kappa opioid analgesics” (J Med Chem, 1991).)
